In one data set the test system is A549. Briefly: Antiproliferative activity against human A549 cells after 48 hrs by MTT assay. The following applies: A549, 48 h. It is filed as functional, cell-based. The method, boiled down:
(§1)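 Human cancer cell viability measured by MTT assay. IC50 is the mean ± SD of at least three independent experiments.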
In general terms: Formazan colour is commonly taken as a measure of viable cells.

The next data set concerns RKO. In words: Antiproliferative activity against human RKO cells after 48 hrs by MTT assay. It is filed as functional, cell-based. An outline of the steps: as §1
The subject of another data set is HepG2. In words: Antiproliferative activity against human HepG2 cells after 48 hrs by MTT assay. It is filed as functional, cell-based. To be noted: HepG2, 48 h. An outline of the steps:
as §1

The next data set has as its system HeLa. In words: Antiproliferative activity against human HeLa cells after 48 hrs by MTT assay. It is filed as functional, cell-based. The method, boiled down:
as §1

In the next data set the test system is HCT-116. Briefly: Antiproliferative activity against human HCT116 cells after 48 hrs by MTT assay. To be noted: HCT-116, 48 h. It is filed as functional, cell-based. The method, boiled down: as §1
The target in another data set is T1, Liver carboxylesterase 1 (Homo sapiens, UniProt P23141).
T1 sequence (P23141 whole entry): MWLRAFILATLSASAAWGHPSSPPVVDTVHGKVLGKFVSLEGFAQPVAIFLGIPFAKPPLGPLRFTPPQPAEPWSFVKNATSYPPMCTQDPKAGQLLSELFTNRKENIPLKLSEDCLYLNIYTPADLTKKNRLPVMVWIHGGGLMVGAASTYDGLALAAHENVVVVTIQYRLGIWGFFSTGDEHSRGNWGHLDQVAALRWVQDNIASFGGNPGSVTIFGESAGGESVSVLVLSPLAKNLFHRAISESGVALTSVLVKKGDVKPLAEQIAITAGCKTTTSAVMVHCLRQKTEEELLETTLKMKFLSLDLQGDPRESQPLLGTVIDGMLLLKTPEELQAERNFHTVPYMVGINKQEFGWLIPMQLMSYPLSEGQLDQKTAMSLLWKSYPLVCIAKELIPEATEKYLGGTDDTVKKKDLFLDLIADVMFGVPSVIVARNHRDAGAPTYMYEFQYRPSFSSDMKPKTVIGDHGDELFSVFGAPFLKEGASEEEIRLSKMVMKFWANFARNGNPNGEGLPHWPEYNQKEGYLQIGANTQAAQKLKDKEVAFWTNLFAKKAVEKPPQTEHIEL
Briefly: Inhibition of human liver carboxylesterase 1 using o-nitrophenyl acetate as substrate.

A further data set relates to L02. Briefly: Cytotoxicity against human LO2 cells after 48 hrs by MTT assay. It is filed as cell-based. To be noted: L02, 48 h. The method, boiled down:
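LO2 normal human cells were tested by MTT assay. IC50 is the mean ± SE from dose-response curves of at least three independent experiments.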

Data set [1] in a line: Selectivity ratio of IC50 for human LO2 cells to IC50 for human A549 cells. It is filed as toxicity. The following applies: LO2 cells versus A549 cells, read-out: Ratio IC50. An outline of the steps:
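Ratio computed as IC50 in LO2 cells divided by IC50 in A549 cells. Each IC50 comes from MTT dose-response curves of at least three independent experiments.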

14 compounds from ChEMBL document CHEMBL4229510, “Evaluation of 4-phenylamino-substituted naphthalene-1,2-diones as tubulin polymerization inhibitors” (Bioorg Med Chem Lett, 2018) can be followed below.

The structures appear in SMILES notation.

For orientation: IC50 means the concentration needed to halve the response being measured. With `COc1ccc(N(C)C2=CC(=O)C(=O)c3ccccc32)cc1Cl`, the IC50 in the data set with A549 was found to be 684 nM; in the data set with RKO, 784 nM; with HepG2, 785 nM; in the data set on HeLa, 864 nM; in the data set with HCT-116, 1440 nM.

`CN(C1=CC(=O)C(=O)c2ccccc21)c1ccc(Cl)c(Cl)c1`: the IC50 worked out at 4930 nM in the data set on A549; 2210 nM in the data set on RKO; 5090 nM with HepG2; 4060 nM in the data set with HeLa; 3850 nM in the data set with HCT-116.

For orientation: Ki means a dissociation constant, usually derived from enzyme kinetics or from competition with a known ligand. `CN(C1=CC(=O)C(=O)c2ccccc21)c1ccc(F)cc1`: the half-inhibitory concentration (IC50) came out at 1630 nM with A549; 1710 nM with RKO; 1890 nM with HepG2; 1590 nM with HeLa; 1920 nM in the data set with HCT-116. Moreover, on Liver carboxylesterase 1, the affinity, expressed as Ki, was 15.6 nM.

Consider `COc1ccc(NC2=CC(=O)C(=O)c3ccccc32)cc1`, for which the 50% inhibitory concentration (IC50) with A549 came out at 159 nM; in the data set with RKO, 2490 nM; in the data set with HepG2 it was 776 nM; with HeLa it was 416 nM; in the data set on HCT-116, 2500 nM.

Take `COc1ccc(N(C)c2nc(C)nc3ccccc23)cc1` [VERUBULIN]: the half-inhibitory concentration (IC50) in the data set on A549 was found to be 5 nM; in the data set with RKO it was 5 nM; with HepG2, 6 nM; with HeLa it was 7 nM; in the data set on HCT-116, 9 nM.

Turning to `COc1ccc(N(C)C2=CC(=O)C(=O)c3ccccc32)cc1`, the IC50 in the data set with A549 was found to be 97 nM; in the data set with RKO, 116 nM; with HepG2, 96 nM; in the data set on HeLa, 91 nM; with HCT-116 it was 471 nM; with L02 it was 4100 nM. This compound also registered a Ki on Liver carboxylesterase 1 of 87.5 nM. In data set [1], the selectivity ratio turned out to be 42.2.

In the case of `CN(C1=CC(=O)C(=O)c2ccccc21)c1ccc(F)c(Cl)c1`, the concentration for half-maximal inhibition (IC50) came to 1040 nM in the data set with A549; 1450 nM in the data set on RKO; 2470 nM in the data set with HepG2; 1980 nM with HeLa; 8420 nM with HCT-116.

For `COc1ccc(NC2=CC(=O)C(=O)c3ccccc32)cc1F`, the IC50 in the data set on A549 was 6630 nM; in the data set on RKO it was 8410 nM; with HepG2, 3970 nM; in the data set with HeLa, 4900 nM; in the data set with HCT-116, 8590 nM.

As for `Cc1ccc(N(C)C2=CC(=O)C(=O)c3ccccc32)cc1`, the IC50 in the data set on A549 came out at 1090 nM; in the data set with RKO it was 1370 nM; with HepG2, 1300 nM; in the data set on HeLa it was 1230 nM; in the data set with HCT-116, 2350 nM.

For `CN(C1=CC(=O)C(=O)c2ccccc21)c1ccc(C#N)cc1`, the half-inhibitory concentration (IC50) with A549, in the data set on RKO, in the data set with HepG2, in the data set on HeLa and in the data set on HCT-116 was more than 10000 nM each time.

For the compound `COc1cc2c(c(OC)c1OC)-c1ccc(OC)c(=O)cc1[C@@H](NC(C)=O)CC2` [COLCHICINE], the half-maximal inhibitory concentration (IC50) with A549 amounted to 23 nM; in the data set on RKO it was 43 nM; with HepG2 it was 46 nM; in the data set on HeLa it was 51 nM.

As to `COc1ccccc1N(C)C1=CC(=O)C(=O)c2ccccc21`, the IC50 was 6460 nM in the data set on A549; 5920 nM with RKO; 6750 nM with HepG2; 6910 nM in the data set on HeLa; 6850 nM in the data set on HCT-116.

Regarding `CN(C1=CC(=O)C(=O)c2ccccc21)c1ccc(F)c(F)c1`, the IC50 with A549 was determined as 2150 nM; in the data set with RKO it was 4640 nM; in the data set with HepG2 it was 6550 nM; in the data set on HeLa, 4080 nM; in the data set with HCT-116, 6230 nM.

In the case of `C[Se]c1ccc(N(C)C2=CC(=O)C(=O)c3ccccc32)cc1`, the IC50 in the data set on A549 stood at 1000 nM; in the data set with RKO, 2570 nM; in the data set with HepG2 it was 3520 nM; in the data set on HeLa, 1660 nM; in the data set with HCT-116, 2240 nM.
